For 34 compounds, IC50 results are on record in ChEMBL document CHEMBL3875209, “Synthesis and biological evaluation of cis-restricted triazole/tetrazole mimics of combretastatin-benzothiazole hybrids as tubulin polymerization inhibitors and apoptosis inducers” (Bioorg Med Chem, 2017).

Holding throughout (format): functional, cell-based
Experiment [1] can be described thus: Antiproliferative activity against human DU145 cells after 48 hrs by MTT assay. The settings on record: DU-145, 48 h. The procedure, abridged:
(§1)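 MTT assay. Cells seeded in DMEM with 10% FBS and left 24 h at 37 °C in CO2 before compound treatment for 48 h. MTT (5 mg/mL stock) added for 4 h, formazan dissolved in DMSO, absorbance read at 570 nm. IC50 taken as the mean of three independent experiments.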
Background: Formazan colour is commonly taken as a measure of viable cells.

Experiment [2] is described as follows: Antiproliferative activity against human HeLa cells after 48 hrs by MTT assay. The gist of the method:
as §1

Experiment [3] in a line: Antiproliferative activity against human A549 cells after 48 hrs by MTT assay. As to conditions: A549, 48 h. The gist of the method: as §1
Experiment [4] can be described thus: Antiproliferative activity against human HepG2 cells after 48 hrs by MTT assay. The settings on record: HepG2, 48 h. The gist of the method:
as §1

A short description of experiment [5]: Antiproliferative activity against human MCF7 cells after 48 hrs by MTT assay. The settings on record: MCF7, 48 h. The procedure, abridged: as §1

What is called IC50 is the concentration needed to halve the response being measured. In the case of `COc1cc(OC)c2sc(-c3ccc(-n4nnnc4-c4cc(OC)c(OC)c(OC)c4)cc3)nc2c1`, the IC50 in experiment [1] turned out to be 19.9 µM; in experiment [2] it was 10.2 µM; in experiment [3] it was 7.24 µM; in experiment [4] it was 22.4 µM; in experiment [5], 31.6 µM.

In the case of `COc1ccc2nc(-c3ccc(-n4cc(-c5cc(OC)c(OC)c(OC)c5)nn4)c(OC)c3)sc2c1`, the IC50 in experiment [1] came to 18.6 µM; in experiment [2], 11.1 µM; in experiment [3], 10.7 µM; in experiment [4], 16.4 µM; in experiment [5] it was 15.5 µM.

For `COc1ccc2nc(-c3ccc(-n4cc(-c5cc(OC)c(OC)c(OC)c5)nn4)cc3)sc2c1`, the IC50 in experiment [1] was 12.3 µM; in experiment [2], 11.5 µM; in experiment [3], 6.3 µM; in experiment [4], 12.4 µM; in experiment [5], 22.9 µM.

For the compound `COc1cc(-c2nc3cc(OC)c(OC)c(OC)c3s2)ccc1-n1nnnc1-c1cc(OC)c(OC)c(OC)c1`, the IC50 in experiment [1] came out at 10.8 µM; in experiment [2], 5.79 µM; in experiment [3], 3.8 µM; in experiment [4] it was 16 µM; in experiment [5], 16.6 µM.

Turning to `COc1cc(OC)c2sc(-c3ccc(-n4cnnc4-c4cc(OC)c(OC)c(OC)c4)c(OC)c3)nc2c1`, the IC50 in experiment [1] came to 10.2 µM; in experiment [2] it was 6.45 µM; in experiment [3], 7.24 µM; in experiment [4] it was 9.2 µM; in experiment [5], 8.57 µM.

With `COc1cc(-c2nc3cc(OC)c(OC)c(OC)c3s2)ccc1-n1cnnc1-c1cc(OC)c(OC)c(OC)c1`, the IC50 in experiment [1] worked out at 11.5 µM; in experiment [2] it was 5.51 µM; in experiment [3] it was 3.46 µM; in experiment [4], 7.41 µM; in experiment [5], 10.5 µM.

Take `COc1cc(-c2cn(-c3ccc(-c4nc5cc(OC)c(OC)c(OC)c5s4)cc3)nn2)cc(OC)c1OC`: the IC50 in experiment [1] is 14.8 µM; in experiment [2] it was 11.5 µM; in experiment [3], 8.54 µM; in experiment [4], 15.5 µM; in experiment [5] it was 9.12 µM.

Regarding `COc1cc(-c2cn(-c3ccc(-c4nc5ccc(F)cc5s4)cc3)nn2)cc(OC)c1OC`, the IC50 in experiment [1] is 8.12 µM; in experiment [2], 3.46 µM; in experiment [3], 1.41 µM; in experiment [4], 7.76 µM; in experiment [5], 10.7 µM.

Take `COc1cc(OC)c2sc(-c3ccc(-n4cc(-c5cc(OC)c(OC)c(OC)c5)nn4)c(OC)c3)nc2c1`: the IC50 in experiment [1] is 0.41 µM; in experiment [2] it was 0.37 µM; in experiment [3], 0.24 µM; in experiment [4], 1.47 µM; in experiment [5], 4.36 µM.

Turning to `COc1cc(-c2nnnn2-c2ccc(-c3nc4ccc(F)cc4s3)cc2)cc(OC)c1OC`, the IC50 in experiment [1] came to 4.57 µM; in experiment [2] it was 2.23 µM; in experiment [3], 2.07 µM; in experiment [4], 7.95 µM; in experiment [5], 8.57 µM.

Consider `COc1cc(-c2cn(-c3ccc(-c4nc5cc(OC)c(OC)c(OC)c5s4)cc3C)nn2)cc(OC)c1OC`, for which the IC50 came to 15.8 µM in experiment [1]; 11.3 µM in experiment [2]; 9.77 µM in experiment [3]; 18.6 µM in experiment [4]; 20.8 µM in experiment [5].

Turning to `COc1cc(-c2nncn2-c2ccc(-c3nc4cc(OC)c(OC)c(OC)c4s3)cc2C)cc(OC)c1OC`, the 50% inhibitory concentration (IC50) in experiment [1] amounted to 0.7 µM; in experiment [2], 0.21 µM; in experiment [3], 0.23 µM; in experiment [4], 1.25 µM; in experiment [5] it was 2.99 µM.

`COc1cc(-c2nnnn2-c2ccc(-c3nc4cc(OC)c(OC)c(OC)c4s3)cc2C)cc(OC)c1OC`: the IC50 in experiment [1] turned out to be 14.8 µM; in experiment [2], 9.81 µM; in experiment [3] it was 7.41 µM; in experiment [4], 23.4 µM; in experiment [5], 17.5 µM.

As for `COc1cc(-c2nc3ccc(F)cc3s2)ccc1-n1nnnc1-c1cc(OC)c(OC)c(OC)c1`, the IC50 in experiment [1] was determined as 4.77 µM; in experiment [2], 4.36 µM; in experiment [3], 1.38 µM; in experiment [4] it was 1.24 µM; in experiment [5] it was 1.52 µM.

On to `COc1ccc2nc(-c3ccc(-n4nnnc4-c4cc(OC)c(OC)c(OC)c4)c(C)c3)sc2c1`, for which the IC50 in experiment [1] worked out at 15.9 µM; in experiment [2] it was 11 µM; in experiment [3], 4.78 µM; in experiment [4], 10.5 µM; in experiment [5] it was 12.6 µM.

Consider `COc1ccc2nc(-c3ccc(-n4nnnc4-c4cc(OC)c(OC)c(OC)c4)cc3)sc2c1`, for which the IC50 in experiment [1] is 9.12 µM; in experiment [2] it was 6.6 µM; in experiment [3], 3.8 µM; in experiment [4], 9.05 µM; in experiment [5] it was 11.2 µM.

`COc1cc(OC)c2sc(-c3ccc(-n4nnnc4-c4cc(OC)c(OC)c(OC)c4)c(OC)c3)nc2c1`: the IC50 in experiment [1] came to 13.5 µM; in experiment [2], 11.7 µM; in experiment [3], 9.24 µM; in experiment [4], 17 µM; in experiment [5], 24.7 µM.

As for `COc1ccc2nc(-c3ccc(-n4cc(-c5cc(OC)c(OC)c(OC)c5)nn4)c(C)c3)sc2c1`, the IC50 was 18.2 µM in experiment [1]; 13.1 µM in experiment [2]; 15.8 µM in experiment [3]; 20.1 µM in experiment [4]; 22 µM in experiment [5].

As to `COc1cc(-c2nnnn2-c2ccc(-c3nc4ccc(F)cc4s3)cc2C)cc(OC)c1OC`, the IC50 in experiment [1] was determined as 1.14 µM; in experiment [2], 0.97 µM; in experiment [3], 0.24 µM; in experiment [4], 1.69 µM; in experiment [5], 3.23 µM.

As for `COc1cc(OC)c2sc(-c3ccc(-n4cc(-c5cc(OC)c(OC)c(OC)c5)nn4)c(C)c3)nc2c1`, the IC50 amounted to 10.2 µM in experiment [1]; 8.12 µM in experiment [2]; 7.76 µM in experiment [3]; 15.5 µM in experiment [4]; 18.8 µM in experiment [5].

Regarding `COc1cc(OC)c2sc(-c3ccc(-n4cnnc4-c4cc(OC)c(OC)c(OC)c4)cc3)nc2c1`, the IC50 in experiment [1] was determined as 11.8 µM; in experiment [2] it was 4.13 µM; in experiment [3] it was 5.04 µM; in experiment [4], 9.65 µM; in experiment [5], 8.21 µM.

As for `COc1cc(-c2nc3ccc(F)cc3s2)ccc1-n1cnnc1-c1cc(OC)c(OC)c(OC)c1`, the IC50 stood at 7.58 µM in experiment [1]; 2.81 µM in experiment [2]; 1.22 µM in experiment [3]; 2.75 µM in experiment [4]; 2.49 µM in experiment [5].

Consider `COc1cc(-c2nnnn2-c2ccc(-c3nc4cc(OC)c(OC)c(OC)c4s3)cc2)cc(OC)c1OC`, for which the IC50 in experiment [1] was determined as 7.24 µM; in experiment [2], 6.16 µM; in experiment [3], 3.54 µM; in experiment [4] it was 8.51 µM; in experiment [5] it was 8.68 µM.

Regarding `COc1ccc2nc(-c3ccc(-n4nnnc4-c4cc(OC)c(OC)c(OC)c4)c(OC)c3)sc2c1`, the IC50 in experiment [1] came to 5.67 µM; in experiment [2], 4.56 µM; in experiment [3] it was 2.25 µM; in experiment [4], 1.67 µM; in experiment [5], 3.45 µM.

`COc1ccc2nc(-c3ccc(-n4cnnc4-c4cc(OC)c(OC)c(OC)c4)c(OC)c3)sc2c1`: the IC50 was 11.6 µM in experiment [1]; 8.76 µM in experiment [2]; 9.06 µM in experiment [3]; 9.05 µM in experiment [4]; 14.7 µM in experiment [5].

Consider `COc1cc(-c2nc3cc(OC)c(OC)c(OC)c3s2)ccc1-n1cc(-c2cc(OC)c(OC)c(OC)c2)nn1`, for which the half-inhibitory concentration (IC50) in experiment [1] was determined as 15.9 µM; in experiment [2] it was 17.8 µM; in experiment [3], 11 µM; in experiment [4], 29.9 µM; in experiment [5] it was 27.8 µM.

As for `COc1cc(-c2cn(-c3ccc(-c4nc5ccc(F)cc5s4)cc3C)nn2)cc(OC)c1OC`, the IC50 in experiment [1] turned out to be 7.33 µM; in experiment [2] it was 6.76 µM; in experiment [3] it was 3.38 µM; in experiment [4], 8.05 µM; in experiment [5] it was 10.8 µM.

With `COc1cc(OC)c2sc(-c3ccc(-n4cc(-c5cc(OC)c(OC)c(OC)c5)nn4)cc3)nc2c1`, the half-maximal inhibitory concentration (IC50) in experiment [1] was 9.33 µM; in experiment [2], 9.05 µM; in experiment [3], 7.61 µM; in experiment [4], 17.4 µM; in experiment [5] it was 19.9 µM.

For the compound `COc1ccc2nc(-c3ccc(-n4cnnc4-c4cc(OC)c(OC)c(OC)c4)cc3)sc2c1`, the IC50 in experiment [1] was determined as 11.2 µM; in experiment [2] it was 10 µM; in experiment [3], 7.24 µM; in experiment [4] it was 11.6 µM; in experiment [5], 9.5 µM.

Turning to `COc1cc(-c2nncn2-c2ccc(-c3nc4ccc(F)cc4s3)cc2)cc(OC)c1OC`, the IC50 was 8.21 µM in experiment [1]; 7 µM in experiment [2]; 6.58 µM in experiment [3]; 10.4 µM in experiment [4]; 12.5 µM in experiment [5].

Turning to `COc1cc(-c2nncn2-c2ccc(-c3nc4cc(OC)c(OC)c(OC)c4s3)cc2)cc(OC)c1OC`, the IC50 is 0.46 µM in experiment [1]; 0.21 µM in experiment [2]; 0.091 µM in experiment [3]; 1.27 µM in experiment [4]; 3.15 µM in experiment [5].

For the compound `COc1cc(OC)c2sc(-c3ccc(-n4nnnc4-c4cc(OC)c(OC)c(OC)c4)c(C)c3)nc2c1`, the IC50 in experiment [1] was determined as 11.7 µM; in experiment [2] it was 8.7 µM; in experiment [3], 5.38 µM; in experiment [4], 9.74 µM; in experiment [5], 17.2 µM.

For `COc1cc(OC)c2sc(-c3ccc(-n4cnnc4-c4cc(OC)c(OC)c(OC)c4)c(C)c3)nc2c1`, the IC50 in experiment [1] was 1.04 µM; in experiment [2] it was 0.93 µM; in experiment [3], 0.26 µM; in experiment [4], 2.54 µM; in experiment [5] it was 5.35 µM.

As to `COc1cc(-c2nc3ccc(F)cc3s2)ccc1-n1cc(-c2cc(OC)c(OC)c(OC)c2)nn1`, the IC50 is 14.2 µM in experiment [1]; 10.1 µM in experiment [2]; 6.02 µM in experiment [3]; 13.9 µM in experiment [4]; 16.1 µM in experiment [5].
